Only some compounds are listed: those with a hit (about 1.4% of all), similar ones and a draw of the others.
DDE Tn7 FP inh: DD(E)-Tn7 binding inhibition, primary FP screen. P02675. FP displacement of FITC-Tn7 peptide from fibrin DD(E); 0% = median of compound wells per plate. inhibition, % at 8.3 µM. 370,000 tested, 0.13% active. AID 720508;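 active = inhibition above the mean of compounds falling within the control limits plus 3 SD of them, cut at about 14% in these data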;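 note: 0% = plate median of compound wells and 100% = 10 µM Aha-Tn7 peptide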
Target sequence (P02675 whole entry, looked up): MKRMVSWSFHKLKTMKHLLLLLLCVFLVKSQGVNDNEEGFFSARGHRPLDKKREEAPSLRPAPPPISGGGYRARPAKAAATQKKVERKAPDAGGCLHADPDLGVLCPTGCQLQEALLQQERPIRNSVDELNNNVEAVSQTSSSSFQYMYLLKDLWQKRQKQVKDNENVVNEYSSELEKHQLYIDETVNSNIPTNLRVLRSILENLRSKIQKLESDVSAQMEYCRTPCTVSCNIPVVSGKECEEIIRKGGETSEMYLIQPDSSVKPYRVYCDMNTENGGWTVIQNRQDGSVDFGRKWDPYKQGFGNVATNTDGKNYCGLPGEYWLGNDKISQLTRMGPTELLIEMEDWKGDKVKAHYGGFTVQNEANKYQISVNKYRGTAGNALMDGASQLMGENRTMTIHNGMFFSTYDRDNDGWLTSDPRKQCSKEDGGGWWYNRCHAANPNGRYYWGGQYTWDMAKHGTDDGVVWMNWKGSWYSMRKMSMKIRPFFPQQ
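system = human fibrin DD(E) protein | quantity = DD(E) 2 µM final | medium = Tris/NaCl/CaCl2 buffer, pH 7.8 | also added = labelled Tn7 tracer, 0.1 µM | compound dosing = single point at 8.3 µM | timing = compound with protein 10 min, then 3 h after probe, room temperature | signal = FP measurement | benchmarks = Aha-Tn7 high control | repeats = one replicate per compound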
Cardio protect: modulators protecting cardiomyocytes from myocardial damage. H9c2 cardiomyocytes, H2O2 injury protection, ATPLite, 2 h. protection from H2O2 cell death, % at 20 µM. 360,000 tested, 0.63% active;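 active = compounds giving at least 50% protection of heart cells from peroxide-induced death in the single-dose screen, raw or plate-pattern-corrected value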;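 note: 0% = DMSO wells with peroxide and 100% = DMSO wells without peroxide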
DAGLB inhibitor: blocks human DAGLB lipase activity | HEK293T DAGLB membrane lysate, EnzChek fluorogenic substrate | inhibition, % at 5.17 µM | 340,000 tested, 0.059% active | AID 504411; in the data active = inhibition above about 34%;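 note: 0% = enzyme with vehicle and 100% = wells lacking enzyme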
H9c2 TAG inh: inhibitors of triacylglycerol accumulation; AID 651582; H9c2 cells, Nile Red lipid (TAG) fluorescence; cells loaded with 200 µM oleic acid; inhibition, % at 12.5 µM; 230,000 tested, 0.66% active;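 active = pattern-corrected inhibition of lipid staining of at least 50% with the nuclear-stain viability signal not falling by more than 50%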;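 note: 0% = DMSO wells and 100% = triacsin C control wells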
MT1-MMP act inh: MT1-MMP (human) activation inhibition | HT1080 RFP-PRO-GFP cells, GFP/RFP ratio fluorescence, overnight; percent of plate control window, DMSO zero | GFP/RFP ratio change, % at 20 µM | 360,000 tested, 0.061% active;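 active = GFP/RFP ratio change of at least 30% with cell ATP level not reduced by more than half and red fluorescence within 50% of control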
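Test system: HT1080 RFP-PRO-GFP cells; Benchmarks: DMSO and RFP-L50D-GFP cell wells; Timing: cells overnight before dosing, compound overnight, 37 °C, 5% CO2; Compound: one 20 µM compound dose with 1% DMSO; Read-out: GFP/RFP fluorescence ratio.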
Tn6 DDE FP: disrupts Tn6 cyclic peptide binding to fibrin D-Dimer-E complex; inhibition, % at 8.3 µM; AID 720509; Fibrin DD(E) TRITC-Tn6 fluorescence polarization displacement; P02675; 370,000 tested, 0.21% active;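 active = inhibition above a per-campaign cutoff: mean of compounds within control limits plus 3 SD, cut at about 15% in these data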;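 note: 0% = median of all compound wells on the plate and 100% = blocking peptide control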
Tn6 DDE ctr: counter-screen hit for Tn6 peptide-fibrin DD(E) binding disruption; shares compounds with Tn6 DDE FP; TRITC-Tn6 fluorescence polarization displacement; 0% = median of compound wells, not DMSO; inhibition, % at 8.3 µM; 680 tested, 2% active;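 active = inhibition above the mean of test compounds lying between the control limits plus 3 SD of those, cut at about 14% in these data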;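 note: 0% = median of compound wells and 100% = wells with Aha-Tn7 blocking peptide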
Tn6 DDE conf: confirmation of inhibitors of Tn6 binding to human fibrin DD(E). shares compounds with Tn6 DDE FP. FP displacement of TRITC-Tn6 peptide from DD(E); 0% = per-plate median of test wells. inhibition, % at 8.3 µM. 680 tested, 10% active. AID 720631;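 active = inhibition above the mean of compounds lying within the control limits plus 3 SD, cut at about 16% in these data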;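 note: 100% = high control wells holding a competing inhibitor peptide at 10 µM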
An asterisk follows results filed as active; . = not tested or not shown.

SMILES	DDE Tn7 FP inh	Cardio protect	DAGLB inhibitor	H9c2 TAG inh	MT1-MMP act inh	Tn6 DDE FP	Tn6 DDE ctr	Tn6 DDE conf
CSc1cccc(NC(=O)NCc2cccc(CNC(=O)Nc3cccc(SC)c3)c2)c1	8	15	7	-7	-2	27*	5	-4
FC(F)(F)Oc1ccc(Cn2ccc3ccc(-c4ccc5ccn(Cc6ccc(OC(F)(F)F)cc6)c5c4)cc32)cc1	-6	.	.	.	.	-12	.	.
O=C1CN(C(=O)COc2cccc(F)c2)c2ccccc2N1	-8	.	.	.	.	-4	.	.
N#CCCCSc1nnc(Cc2ccc3c(c2)OCO3)o1	-5	11	0	4	2	18*	4	-5
CN1CCC(N[C@@H](Cc2ccccc2)C(=O)NCC(c2ccccc2)c2ccccc2)(C(=O)NC2CCCCC2)CC1	1	.	.	.	.	7	.	.
COc1cccc(OC)c1C(=O)NC(=S)Nc1cc(-c2nc3ccccc3[nH]2)ccc1Cl	3	32	-1	16	9	55*	1	13
c1cc(-c2ccoc2)n2ccnc2c1	8	3	.	-1	-3	23*	-7	-7
CCCC(=O)Nc1cc(OC)c(NC(=S)Nc2ccc(CC)cc2)cc1OC	4	0	1	.	3	36*	4	3
Nc1ncnc2c1CN(Cc1ccccc1)CC2	5	18	1	0	-3	65*	-7	-7
O=C(O)c1ccc(-n2nc(-c3ccccc3O)nc2-c2ccccc2O)cc1	-6	.	.	.	.	-1	.	.
COc1ccc(S[C@]2(C(=O)N(C)C)CC(=O)N(C(=O)C3CC3)[C@@H]2c2ccc(OC)cc2)cc1	1	.	.	.	.	1	.	.
CC(=O)N1N=C(c2ccncc2)OC12CCCCCC2	6	1	0	.	3	16*	10	7
CC(Oc1ccc(F)cc1)C(O)CCN(C)C (centres undefined)	0	-4	-1	-6	-1	24*	-7	-8
CC1CCc2c(sc(NC(=O)Cn3nc(C(F)(F)F)c4c3CCCCC4)c2C#N)C1 (centres undefined)	2	-2	-2	.	-2	17*	9	7
Cc1cc2nc3ccc(N(C)C)cc3nc2cc1N	3	-13	4	-45	4	33*	-9	65*
CC(=O)Nc1ccc(/C=C/c2ccc3cccc([N+](=O)[O-])c3n2)cc1	8	44	2	4	-5	18*	6	7
Cc1cc(C)cc(NC(=S)N2CCN(S(C)(=O)=O)CC2)c1	6	1	-2	.	-1	16*	0	0
CNC(=O)COC(=O)COc1ccc2c(C)cc(=O)oc2c1	8	29	-5	-3	2	-10	.	.
Cc1cc(C)c2ccc(N)nc2c1O	5	60*	10	-12	10	29*	-1	-9
Cc1nnc2c3ccccc3c(-c3cccc4ccccc34)nn12	-2	-8	4	.	8	-2	.	.
COc1ccc(Cn2ccc3ccc(-c4ccc5ccn(C(=O)c6ccccc6OC)c5c4)cc32)cc1	1	.	.	.	.	-4	.	.
O=C(O)c1ccc(N/N=C/C=C/c2ccccc2[N+](=O)[O-])cc1	-3	9	4	6	12	2	.	.
COc1ccccc1CCC(=O)Nc1ncc(C)s1	3	-2	-2	.	-3	15*	-1	-5

Screening data as filed in PubChem.
